Measured values from ChEMBL document CHEMBL1156610, “Synthesis, biological evaluation, and molecular modeling studies of methylene imidazole substituted biaryls as inhibitors of human 17alpha-hydroxylase-17,20-lyase (CYP17)--part II: Core rigidification and influence of substituents at the methylene bridge” (Bioorg Med Chem, 2008).

Tests used:
[1] = biological target: T1, Steroid 17-alpha-hydroxylase/17,20 lyase (Homo sapiens, UniProt P05093); test: Inhibition of human CYP17 expressed in Escherichia coli coexpressed with cytochrome P450 reductase
T1 sequence (P05093 whole entry): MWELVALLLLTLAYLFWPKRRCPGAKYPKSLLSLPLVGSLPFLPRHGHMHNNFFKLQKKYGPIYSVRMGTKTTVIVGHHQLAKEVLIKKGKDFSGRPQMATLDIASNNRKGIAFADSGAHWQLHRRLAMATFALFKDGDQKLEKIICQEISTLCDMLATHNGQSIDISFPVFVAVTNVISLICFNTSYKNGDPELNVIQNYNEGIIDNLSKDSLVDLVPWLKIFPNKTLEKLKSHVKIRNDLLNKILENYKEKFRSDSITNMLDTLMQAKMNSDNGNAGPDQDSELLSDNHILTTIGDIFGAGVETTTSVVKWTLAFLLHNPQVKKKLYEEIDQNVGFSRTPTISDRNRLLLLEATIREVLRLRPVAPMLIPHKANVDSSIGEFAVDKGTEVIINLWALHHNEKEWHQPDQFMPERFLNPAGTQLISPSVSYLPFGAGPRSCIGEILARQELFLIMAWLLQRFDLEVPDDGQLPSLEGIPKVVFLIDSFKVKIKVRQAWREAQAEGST
How it was run: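 Enzyme source: 50,000g sediment from homogenized E. coli coexpressing human CYP17 and cytochrome P450 reductase. Substrate progesterone (25 µM as printed), NADPH cofactor.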

CYP1A2 = biological target: T2, CYP1A2 (Homo sapiens, UniProt P05177); test: Inhibition of hepatic CYP1A2 expressed in insect microsomes at 1 uM; format: ADME, Microsome
T2 sequence (P05177 whole entry): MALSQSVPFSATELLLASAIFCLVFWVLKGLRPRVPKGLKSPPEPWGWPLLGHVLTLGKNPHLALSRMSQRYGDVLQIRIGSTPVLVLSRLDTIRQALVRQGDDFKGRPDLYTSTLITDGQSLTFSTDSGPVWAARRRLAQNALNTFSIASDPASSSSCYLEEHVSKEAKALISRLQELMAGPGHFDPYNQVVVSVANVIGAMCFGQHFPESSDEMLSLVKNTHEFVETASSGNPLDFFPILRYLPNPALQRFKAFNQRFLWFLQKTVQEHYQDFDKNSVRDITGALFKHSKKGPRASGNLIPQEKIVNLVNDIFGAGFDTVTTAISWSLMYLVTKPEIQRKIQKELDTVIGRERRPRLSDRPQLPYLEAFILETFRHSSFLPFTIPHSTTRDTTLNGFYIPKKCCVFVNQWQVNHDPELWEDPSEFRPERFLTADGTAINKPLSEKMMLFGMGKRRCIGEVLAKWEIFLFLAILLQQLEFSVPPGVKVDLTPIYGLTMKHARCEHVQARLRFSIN
How it was run: (§1)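 Recombinant human enzymes from baculovirus-infected insect cell microsomes, run per supplier protocol. Test concentration 1 µM; values are means of at least three independent tests, standard deviations under 5%.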

CYP3A4 = CYP3A4 (Homo sapiens, UniProt P08684); test: Inhibition of hepatic CYP3A4 expressed in insect microsomes at 1 uM; format: ADME, Microsome; how it was run: as §1
Chain of CYP3A4 (P08684 whole entry): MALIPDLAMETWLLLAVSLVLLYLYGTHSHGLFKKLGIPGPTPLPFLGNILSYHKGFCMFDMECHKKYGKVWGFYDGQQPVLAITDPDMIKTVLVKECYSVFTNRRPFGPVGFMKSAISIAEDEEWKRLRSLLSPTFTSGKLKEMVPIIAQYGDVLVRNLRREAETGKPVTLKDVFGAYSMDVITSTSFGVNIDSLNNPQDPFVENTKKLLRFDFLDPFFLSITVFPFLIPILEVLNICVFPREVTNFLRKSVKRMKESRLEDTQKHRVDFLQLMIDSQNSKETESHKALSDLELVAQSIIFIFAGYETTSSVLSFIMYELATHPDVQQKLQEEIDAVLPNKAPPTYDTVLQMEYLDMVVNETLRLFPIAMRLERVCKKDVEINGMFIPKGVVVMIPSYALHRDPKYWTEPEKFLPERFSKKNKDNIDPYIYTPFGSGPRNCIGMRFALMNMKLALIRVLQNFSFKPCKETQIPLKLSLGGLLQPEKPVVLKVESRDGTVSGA

Rattus norvegicus [2] = test: Reduction in plasma testosterone level in Wistar rat at 50 mg/kg, po after 8 hrs; format: functional; design: scale not given: the % may be the effect or the level left
CYP2D6 = CYP2D6 (Homo sapiens, UniProt P10635); test: Inhibition of hepatic CYP2D6 expressed in insect microsomes at 1 uM; format: ADME, Microsome; how it was run: as §1
Chain of CYP2D6 (P10635 whole entry): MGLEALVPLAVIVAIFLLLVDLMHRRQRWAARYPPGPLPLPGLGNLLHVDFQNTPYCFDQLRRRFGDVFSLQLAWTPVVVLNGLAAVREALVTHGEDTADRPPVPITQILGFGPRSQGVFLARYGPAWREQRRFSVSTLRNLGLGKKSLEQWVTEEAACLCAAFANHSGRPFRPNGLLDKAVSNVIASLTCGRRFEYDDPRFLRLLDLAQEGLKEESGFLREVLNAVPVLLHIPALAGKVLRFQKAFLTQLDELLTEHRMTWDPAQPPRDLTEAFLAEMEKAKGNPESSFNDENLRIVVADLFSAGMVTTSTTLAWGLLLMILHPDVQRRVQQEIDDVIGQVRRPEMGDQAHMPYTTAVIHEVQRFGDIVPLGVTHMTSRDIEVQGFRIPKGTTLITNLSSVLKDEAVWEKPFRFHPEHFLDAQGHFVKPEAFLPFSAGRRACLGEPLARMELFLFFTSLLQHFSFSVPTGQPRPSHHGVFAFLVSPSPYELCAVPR

[3] = Terminal half life in Wistar rat at 50 mg/kg, po; format: ADME, organism-based; design: dose 50 mg/kg, route oral; details: in vivo
How it was run: (§2)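 Male Wistar rats dosed orally at 50 mg/kg, or as acetate at 56 mg/kg (equivalent to 50 mg/kg parent). Plasma drug levels by LC–MS; non-compartmental analysis on mean plasma concentration–time data, values below detection limit set to zero. AUC, Cmax, tmax, terminal t1/2 and intrinsic hepatic clearance derived.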

CYP11B1 = biological target: T3, CYP11B1 (Homo sapiens, UniProt P15538); test: Inhibition of human CYP11B1 at 0.2 uM using [4-14C]-11-dexycorticosterone as a substrate; details: probe [4-14C]-11-dexycorticosterone
T3 sequence (P15538 whole entry): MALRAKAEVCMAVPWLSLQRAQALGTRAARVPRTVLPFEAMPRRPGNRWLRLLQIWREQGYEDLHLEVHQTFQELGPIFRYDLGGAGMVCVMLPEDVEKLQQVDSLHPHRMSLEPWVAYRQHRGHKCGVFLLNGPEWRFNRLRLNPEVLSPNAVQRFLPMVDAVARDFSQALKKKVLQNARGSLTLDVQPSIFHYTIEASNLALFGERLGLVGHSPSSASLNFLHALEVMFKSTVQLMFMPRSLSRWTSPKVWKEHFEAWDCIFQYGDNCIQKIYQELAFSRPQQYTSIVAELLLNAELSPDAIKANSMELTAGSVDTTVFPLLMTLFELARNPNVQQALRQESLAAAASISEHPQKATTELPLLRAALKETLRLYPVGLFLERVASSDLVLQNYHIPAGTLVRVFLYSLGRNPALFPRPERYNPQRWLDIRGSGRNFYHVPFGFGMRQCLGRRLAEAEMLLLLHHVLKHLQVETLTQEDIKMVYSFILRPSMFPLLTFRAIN
How it was run: (§3)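 V79MZh cells expressing human CYP11B1 or CYP11B2, incubated with [4-14C]-11-deoxycorticosterone as substrate; inhibitors tested at 0.2 µM.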

[4] = Cmax in Wistar rat at 50 mg/kg, po; format: ADME, organism-based; design: dose 50 mg/kg, route oral; details: in vivo; how it was run: as §2
Rattus norvegicus [5] = test: Reduction in plasma testosterone level in Wistar rat at 50 mg/kg, po after 6 hrs; format: functional; design: scale not given: the % may be the effect or the level left
Rattus norvegicus [6] = test: Reduction in plasma testosterone level in Wistar rat at 50 mg/kg, po after 1 hr; format: functional; design: scale not given: the % may be the effect or the level left
CYP2B6 = biological target: T4, CYP2B6 (Homo sapiens, UniProt P20813); test: Inhibition of hepatic CYP2B6 expressed in insect microsomes at 1 uM; format: ADME, Microsome; how it was run: as §1
T4 sequence (P20813 whole entry): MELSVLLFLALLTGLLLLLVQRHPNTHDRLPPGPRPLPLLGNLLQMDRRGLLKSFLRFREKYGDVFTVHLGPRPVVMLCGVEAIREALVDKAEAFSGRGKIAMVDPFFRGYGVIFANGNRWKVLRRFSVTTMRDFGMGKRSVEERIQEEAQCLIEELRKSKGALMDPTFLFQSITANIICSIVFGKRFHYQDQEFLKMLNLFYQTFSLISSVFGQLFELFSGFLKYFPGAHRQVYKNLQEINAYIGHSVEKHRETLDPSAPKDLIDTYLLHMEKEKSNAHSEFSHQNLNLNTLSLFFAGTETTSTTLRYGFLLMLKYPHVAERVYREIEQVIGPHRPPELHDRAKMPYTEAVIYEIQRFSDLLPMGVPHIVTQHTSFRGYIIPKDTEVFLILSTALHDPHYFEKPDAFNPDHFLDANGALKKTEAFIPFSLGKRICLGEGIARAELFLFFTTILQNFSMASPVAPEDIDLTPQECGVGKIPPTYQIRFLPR

[7] = Tmax in Wistar rat at 50 mg/kg, po; format: ADME, organism-based; design: dose 50 mg/kg, route oral; details: in vivo; how it was run: as §2
Rattus norvegicus [8] = test: Reduction in plasma testosterone level in Wistar rat at 50 mg/kg, po after 24 hrs; format: functional; design: Activity: scale not given: the % may be the effect or the level left
[9] = AUC (0 to infinity) in Wistar rat at 50 mg/kg, po; format: ADME, organism-based; design: time infinity, dose 50 mg/kg, route oral; details: plasma; how it was run: as §2
Rattus norvegicus [10] = test: Reduction in plasma testosterone level in Wistar rat at 50 mg/kg, po after 2 hrs; format: functional; design: scale not given: the % may be the effect or the level left
Rattus norvegicus [11] = test: Reduction in plasma testosterone level in Wistar rat at 50 mg/kg, po after 4 hrs; format: functional; design: scale not given: the % may be the effect or the level left
Rattus norvegicus [12] = test: Intrinsic clearance in Wistar rat at 50 mg/kg, po; format: ADME, organism-based; design: dose 50 mg/kg, route oral; details: in vivo; how it was run: as §2
CYP11B2 = biological target: T5, CYP11B2 (Homo sapiens, UniProt P19099); test: Inhibition of human CYP11B2 at 0.2 uM using [4-14C]-11-dexycorticosterone as a substrate; details: probe [4-14C]-11-dexycorticosterone; how it was run: as §3
T5 sequence (P19099 whole entry): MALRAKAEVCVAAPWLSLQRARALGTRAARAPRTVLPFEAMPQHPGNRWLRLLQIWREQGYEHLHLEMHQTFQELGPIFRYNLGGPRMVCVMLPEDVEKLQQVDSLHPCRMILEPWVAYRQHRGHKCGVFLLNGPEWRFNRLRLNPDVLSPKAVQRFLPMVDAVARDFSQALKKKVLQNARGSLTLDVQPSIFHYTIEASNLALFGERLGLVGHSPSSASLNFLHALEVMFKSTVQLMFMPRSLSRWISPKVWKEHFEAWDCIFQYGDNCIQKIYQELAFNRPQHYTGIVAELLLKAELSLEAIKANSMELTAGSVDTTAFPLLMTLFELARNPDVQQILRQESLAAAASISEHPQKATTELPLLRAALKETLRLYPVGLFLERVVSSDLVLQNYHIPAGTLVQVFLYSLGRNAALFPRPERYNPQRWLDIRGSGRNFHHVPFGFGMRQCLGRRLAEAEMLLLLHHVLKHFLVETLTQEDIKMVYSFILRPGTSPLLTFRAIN

## CC(C)(C)C(c1ccc(-c2ccccc2)cc1)n1ccnc1 (stereo not drawn)
[1]
  IC50: 460 nM

## c1ccc(CC(c2ccc(-c3ccccc3)cc2)n2ccnc2)cc1 (stereo not drawn)
[1]
  IC50: 780 nM

## CC(c1ccc(-c2ccc(F)cc2)cc1)n1ccnc1 (stereo not drawn)
[1]
  IC50: 1100 nM

## CCC(c1ccc(-c2ccc(N(C)C)cc2)cc1)n1ccnc1 (stereo not drawn)
[1]
  IC50: > 5000 nM

## CCC(CC)(c1ccc(-c2ccc(F)cc2)cc1)n1ccnc1
CYP1A2
  inhibition at 1 µM: 51%
CYP3A4
  inhibition at 1 µM: 95%
[1]
  IC50: 1300 nM

## C=CC(c1ccc(-c2ccccc2)cc1)n1ccnc1 (stereo not drawn)
[1]
  IC50: 1400 nM

## C=CC(c1ccc(-c2ccc(F)cc2)cc1)n1ccnc1 (stereo not drawn)
[1]
  IC50: > 5000 nM

## CCC(c1ccc(-c2ccc(OC(F)(F)F)cc2)cc1)n1ccnc1 (stereo not drawn)
[1]
  IC50: > 5000 nM

## CC(C)(c1ccc(-c2ccc(F)cc2)cc1)n1ccnc1
[1]
  IC50: 3800 nM

## CCC(c1ccc(-c2ccccc2)cc1)n1ccnc1 (stereo not drawn)
[1]
  IC50: 450 nM

## CCC(c1ccc(-c2ccc(F)cc2)cc1)n1ccnc1 (stereo not drawn)
CYP1A2
  inhibition at 1 µM: 97%
Rattus norvegicus [2]
  Activity: 13.4%
CYP2D6
  inhibition at 1 µM: 54%
[3]
  half-life: 600 min
CYP11B1
  inhibition at 0.2 µM: 66%
[4]
  Cmax: 3290 ng/mL
Rattus norvegicus [5]
  Activity: 13.9%
CYP3A4
  inhibition at 1 µM: 88%
Rattus norvegicus [6]
  Activity: 16.5%
CYP2B6
  inhibition at 1 µM: 46%
[7]
  Tmax: 6 h
Rattus norvegicus [8]
  Activity: 36.7%
[1]
  IC50: 345 nM
[9]
  AUC(0-inf): 70700 ng·h/mL
Rattus norvegicus [10]
  Activity: 11.7%
Rattus norvegicus [11]
  Activity: 13.9%
Rattus norvegicus [12]
  CL: 0.7 L/kg/h
CYP11B2
  inhibition at 0.2 µM: 66%

## CCC(c1ccc(-c2ccc(N3CCOCC3)cc2)cc1)n1ccnc1 (stereo not drawn)
[1]
  IC50: 2200 nM

## Fc1ccc(-c2ccc(C(CCCl)n3ccnc3)cc2)cc1 (stereo not drawn)
CYP1A2
  inhibition at 1 µM: 96%
CYP2D6
  inhibition at 1 µM: 32%
CYP3A4
  inhibition at 1 µM: 86%
CYP2B6
  inhibition at 1 µM: 34%
[1]
  IC50: 756 nM

## CC(c1ccc2c(c1)Cc1cc(O)ccc1-2)n1ccnc1 (stereo not drawn)
CYP1A2
  inhibition at 1 µM: 93%
CYP11B1
  inhibition at 0.2 µM: 96%
CYP3A4
  inhibition at 1 µM: 89%
[1]
  IC50: 99 nM
CYP11B2
  inhibition at 0.2 µM: 98%

## CCCCC(c1ccc(-c2ccccc2)cc1)n1ccnc1 (stereo not drawn)
[1]
  IC50: 300 nM

## CC(c1ccc2c(c1)[nH]c1cc(F)ccc12)n1ccnc1 (stereo not drawn)
CYP3A4
  inhibition at 1 µM: 75%
[1]
  IC50: 118 nM

## c1ccc(-c2ccc(C(c3ccccc3)n3ccnc3)cc2)cc1 (stereo not drawn) [BIFONAZOLE]
[1]
  IC50: 790 nM

## c1ccc(-c2ccc(C(c3ccc(-c4ccccc4)cc3)n3ccnc3)cc2)cc1
[1]
  IC50: 2300 nM

## CCC(c1ccc(-c2ccc(O)cc2)cc1)n1ccnc1 (stereo not drawn)
[1]
  IC50: 375 nM

## OCCC(c1ccc(-c2ccc(F)cc2)cc1)n1ccnc1 (stereo not drawn)
[1]
  IC50: > 5000 nM
